Bioassay records: PubChem BioAssay, several laboratories
Diaph inh CS: diaphorase inhibition or chemical oxidation counter-screen; diaphorase resazurin-to-resorufin fluorescence, NADH, 16 min; bacterial (C. kluyveri) enzyme, not human; AID 1217; 190,000 compounds, 0.69% hits; inhibition, % at 20 µM;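 active means primary screen inhibition at 20 µM above a set limit, cut at about 50% in these data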;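 further: plate controls were DMSO with full reaction for no effect and wells lacking NADH for full effect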
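Assay system: diaphorase enzyme from Clostridium kluyveri. Quantity: enzyme working solution with 0.14 U/mL diaphorase. Schedule: reaction incubation of 16 min at room temperature. Technique: resorufin fluorescence, excitation 544 nm, emission 590 nm. Controls: No-NADH positive control and DMSO neutral control.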
p47phox inh: blocks human p47phox regulatory protein of NADPH oxidases. P14598. p47phox/p22phox peptide binding, fluorescence polarization, 2 h. inhibition, % at 24.7 µM. 220,000 compounds, 0.53% hits. AID 1274;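 active means inhibition above about 30%, limit read from the data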;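 further: 0% = p47phox with labelled peptide and 100% = labelled peptide alone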
Target sequence (P14598 whole entry, looked up): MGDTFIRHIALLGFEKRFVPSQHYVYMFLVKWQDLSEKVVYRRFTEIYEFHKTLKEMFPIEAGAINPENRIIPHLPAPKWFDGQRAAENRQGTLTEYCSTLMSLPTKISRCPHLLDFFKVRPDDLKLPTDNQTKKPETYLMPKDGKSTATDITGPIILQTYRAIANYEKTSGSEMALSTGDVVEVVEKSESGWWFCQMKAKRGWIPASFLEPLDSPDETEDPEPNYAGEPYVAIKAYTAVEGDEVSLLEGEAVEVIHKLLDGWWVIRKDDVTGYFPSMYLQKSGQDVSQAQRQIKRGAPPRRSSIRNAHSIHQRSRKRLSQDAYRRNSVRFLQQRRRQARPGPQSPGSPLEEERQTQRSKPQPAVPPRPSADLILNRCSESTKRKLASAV
Efa HMGR inh: E. faecalis class II HMG-CoA reductase inhibition | purified E. faecalis HMGR, NADPH absorbance 340 nm kinetic | inhibition, % at 10 µM | 190,000 compounds, 0.41% hits;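 active means inhibition above a set limit, the median over all tested compounds plus 3 SD, cut at about 9.5% in these data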;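 further: enzyme runs in reverse so mevalonate oxidation gives rising NADPH absorbance; 0% = complete reaction with DMSO and 100% = background rate lacking mevalonate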
Diaph act CS: diaphorase activation or chemical reduction counter-screen. Diaphorase/resazurin coupled assay, resorufin fluorescence, 16 min; active compounds read high; 1 = vehicle wells, 0 = NADH-free wells. activation factor at 20 µM. 190,000 compounds, 0.005% hits;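 active means diaphorase activity raised at least twofold by the compound at 20 µM; inactive means activation factor below 2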
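Test system: Clostridium kluyveri diaphorase, purified enzyme; input: enzyme 0.07 U/mL final; buffer or medium: 50 mM HEPES pH 7.4 with 4.542 mM MgCl2, 0.005% Tween 20; also added: 0.114 mM NADH and 0.1 mM resazurin, final amounts; schedule: 16 min enzyme reaction, ambient temperature; technique: fluorescence of resorufin, 544 nm excitation, 590 nm emission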
ABCB1 inh: inhibitors of human ABCB1 transporter, ABCG2 counter-screen. P08183. CCRF-Adr cells, JC-1 efflux, flow cytometry. inhibition, % at 6.6 µM. 190,000 compounds, 0.067% hits; in the data active means inhibition above about 40%;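 further: 0% = vehicle and 100% = reference inhibitor; higher value means more JC-1 retained so stronger ABCB1 efflux block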
ABCG2 block: human ABCG2 inhibition, ABCB1 as counter-screen. AID 1325. 190,000 compounds, 0.1% hits. inhibition, % at 6.6 µM. Q9UNQ0. IgMXP3 cells, JC-1 efflux, flow cytometry;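 active means inhibition above 80%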;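 further: 0% = DMSO and 100% = nicardipine control wells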
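Read-out basis: Efflux inhibition in percent versus controls | Test system: ABCG2 IgMXP3 and barcoded ABCB1 CCRF-Adr cell mix | Quantity: 3 million cells/mL in well | Schedule: 10 min at 25 °C | Control set: Nicardipine as high control, DMSO as low control | Reagent: JC-1 as fluorescent efflux pump substrate | Signal: Flow cytometry of retained JC-1 fluorescence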
* hit, by the source's call; . = no result given; + = active, no number. An excerpt weighted towards active compounds, which were near 1.6% of everything screened.

SMILES | Diaph inh CS | p47phox inh | Efa HMGR inh | Diaph act CS | ABCB1 inh | ABCG2 block
COc1ccc(Cn2nnnc2C(C(C)C)N2CCN(c3ccccc3OC)CC2)cc1 (stereo unspecified) | 17 | -22 | -2 | 0.8 | 3 | 6
COc1ccc(C(=O)/C=C/C(=O)N(CC(=O)NC2CCCCC2)Cc2ccc(F)cc2)c(O)c1 | -8 | 33* | -4 | 1.1 | 1 | 1
O=C(CCCCCNc1nc(=S)[nH]c2ccccc12)N1CCN(c2ccccn2)CC1 | 52* | -4 | 1 | 0.5 | 0 | 1
COc1ccc(Nc2cc(Cl)nc(N)n2)cc1 | 21 | -10 | 11* | 0.8 | 0 | 0
Cc1cccc2nc(-c3ccco3)c(Nc3ccccc3)n12 | 11 | -3 | -5 | 0.9 | 0 | 4
CC1CC(C)(C)NCc2ccccc21 (stereo unspecified) | 13 | 6 | -4 | 0.9 | 1 | 5
CC(C)[C@H]1C=C(C(=O)O)O[C@@H](OCCCCO)C1 | . | -20 | . | . | . | .
COCCNC(=O)CS(=O)(=O)Cc1nc(-c2ccc(C)cc2)oc1C | 23 | -21 | -1 | 0.8 | 0 | 1
COC(=O)c1ccc(NC(=O)CN(C)Cc2cccc(F)c2)cc1 | 8 | -3 | 11* | 0.9 | 1 | 4
CN1CCN(C(=O)c2ccc(COc3ccc(C(C)(C)C)cc3)o2)CC1 | 23 | -3 | -2 | 0.8 | 1 | 2
COc1ccc(/C=C(/C#N)S(=O)(=O)c2ccc(C)cc2)cc1 | 17 | -16 | 40* | 0.8 | 1 | 3
O=C(O)CCc1nc(-c2ccccc2)c(-c2ccccc2)o1 | 80* | -6 | 5 | 0.2 | . | -1
c1coc(-c2nnc(SCc3cn4ccccc4n3)o2)c1 | 13 | -4 | -3 | 0.9 | 2 | 20
CC(=O)Nc1nc(Cn2nnc(-c3ccc4c(c3)OCO4)n2)nc(N(C)C)n1 | -8 | 1 | -9 | 1.1 | 1 | 5
Nc1cc(C(=O)O)c(N)c2c1C(=O)c1ccccc1C2=O | . | + | . | . | . | .
CC(C)CC(=O)Nc1cc2nn(-c3ccccc3)nc2cc1Cl | 8 | -11 | 0 | 0.9 | 0 | 5
CN(c1ccc(OCC(=O)OCC(=O)Nc2ccccc2)cc1)S(=O)(=O)c1cccs1 | 12 | -11 | -4 | 0.9 | 1 | 22
O=[N+]([O-])c1ccc2c(c1N1CCCCC1)=NC1(CCCCC1)[N+]=2[O-] | . | 0 | . | . | . | .
COc1ccc(CCn2c(N3CCN(Cc4ccccc4)CC3)nc3c2c(=O)[nH]c(=O)n3C)cc1 | 23 | -2 | -1 | 0.8 | 2 | 20
CCn1c(-c2ccccc2O)n[nH]c1=S | 27 | 33* | -2 | 0.7 | 0 | 0
Cc1cccc(C)c1OCC(=O)Nn1c(=O)[nH]c2ccccc2c1=O | -6 | -17 | 11* | 1.1 | 0 | 2
CCCCNC(=O)c1ccc2c(SCC(=O)O)c3c(nc2c1)CCCC3 | 7 | 11 | -5 | 0.9 | 2 | 4
O=C1C(Nc2ccc(O)cc2)=C/C(=N/S(=O)(=O)c2cccs2)c2ccccc21 | -12 | 31* | 1 | 1.1 | 1 | 1
O=C(OCc1nnc(-c2ccccc2)o1)c1ccccc1 | 4 | -2 | -12 | 1 | 1 | 5
CN(CC(=O)NCCc1ccccc1)S(=O)(=O)c1ccccc1 | 2 | -5 | 14* | 1 | 0 | 5
SMILES | Diaph inh CS | p47phox inh | Efa HMGR inh | Diaph act CS | ABCB1 inh | ABCG2 block
CCOc1ccc(NC(=O)Nc2ccc3nsnc3c2)cc1 | 18 | -3 | -4 | 0.8 | -1 | -2
O=C(N/N=C/c1c[nH]c2ccccc12)c1cc(-c2ccc3ccccc3c2)n[nH]1 | -1 | -46 | -10 | 1 | 0 | -2
Cc1ccc2nc(SCCCCOc3ccccc3)[nH]c2c1 | 26 | 5 | -1 | 0.7 | 0 | 0
O=[N+]([O-])c1c(NCCCO)cc(Sc2ccc(Cl)cc2)c2nonc12 | 54* | -9 | 2 | 0.5 | 1 | 2
CC(C)Nc1nnc(SCC(=O)Nc2ccc3c(c2)C(=O)c2ccccc2C3=O)s1 | 52* | -27 | -5 | 0.5 | -1 | -12
Cc1ccc(-c2nnc(-c3ccc4c(c3)OCO4)o2)cc1 | 2 | 131* | 0 | 1 | 0 | 2
N#CC1(C#N)COC23CCCCC2C1(C#N)C(=N)O3 (stereo unspecified) | 16 | 141* | -9 | 0.8 | 0 | 1
CCN(CC)C(=O)CSc1nnc(-c2cnccn2)n1-c1ccccc1 | 12 | -21 | -5 | 0.9 | 0 | -1
CC[n+]1cc(-c2ccccc2)nc(N2CCOCC2)n1 | 22 | 39* | 1 | 0.8 | 0 | 2
Nc1ccc2nn(-c3ccccc3)nc2c1 | 60* | 1 | 4 | 0.4 | 0 | 0
CC(=O)Nc1ccc(NC(=O)CC2Nc3cccc4cccc(c34)NC2=O)cc1 (stereo unspecified) | 77* | 5 | 2 | 0.2 | 0 | 0
Nc1nonc1-n1nncc1-c1ccccc1 | 2 | -2 | 11* | 1 | 0 | 0
Cc1[nH]nc2c1C(c1ccco1)C(C#N)=C(N)O2 (stereo unspecified) | 0 | -21 | 3 | 1 | 0 | 1
CCn1c(SC)nc2c(c1=O)SC(C)C2 (stereo unspecified) | 10 | -1 | -7 | 0.9 | 0 | 4
Clc1ccc(-c2c[nH]c3ccccc23)nn1 | 63* | -5 | 3 | 0.4 | -1 | -1
COc1cccc2cc(C(=O)NNC(=O)c3ccc(Br)cc3)c(=O)oc12 | -13 | 37* | -8 | 1.1 | 1 | 15
CC(C)OCCCNC(=O)Nc1cccc2ccccc12 | 6 | -7 | 14* | 0.9 | 1 | 3
CC(=O)NC1CC2CCCC(C1)N2CC(=O)N1CCCc2ccccc21 (stereo unspecified) | -9 | -4 | -3 | 1.1 | 0 | -2
COc1ccc2c(c1)-c1nc(N)sc1CC2 | 60* | -4 | 2 | 0.4 | 0 | 2
CCOC(=O)c1cccc(NC(=O)c2cccnc2)c1 | -4 | -5 | -3 | 1 | 0 | 2
COc1ccc(OC)c(Nc2nc(-c3sc(NC(=O)c4ccccc4)nc3C)cs2)c1 | 14 | -8 | 11* | 0.9 | 1 | 6
Cc1ccc(C(=O)Nc2ccccc2Sc2ccccc2)cc1 | 15 | -8 | 0 | 0.8 | 1 | 19
Nc1[nH]nc2nc(N3CCCC3)nc(-c3ccccc3)c12 | -3 | -14 | -4 | 1 | 1 | 2
